Experimental data reported in ChEMBL document CHEMBL2176942 (J Med Chem, 2012).

Legend:
Liver microsomes [1] = assay: Drug metabolism in human liver microsomes assessed as formation of metabolite 3-(4-(2-(3-(3-hydroxycyclohexyl)-1-methyl-2-(pyridin-2-yl)-1H-indole-6-carboxamido)-2-methylpropanamido)phenyl)acrylic acid incubated for 30 mins by HPLC/MS method; assay type: ADME, Microsome; settings: 0.5 h
Liver microsomes [2] = assay: Drug metabolism in rat liver microsomes assessed as formation of metabolite 3-(4-(2-(3-(3-hydroxycyclohexyl)-1-methyl-2-(pyridin-2-yl)-1H-indole-6-carboxamido)-2-methylpropanamido)phenyl)acrylic acid incubated for 30 mins by HPLC/MS method; assay type: ADME, Microsome; settings: 0.5 h
[3] = Permeability across human Caco2 cells at pH 7.4; assay type: ADME, cell-based; settings: Caco-2, pH 7.4, read-out: permeability
Summary of the method: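 Caco-2 permeability run without BSA, with both chambers at pH 7.4; values are the average of at least two determinations.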

in vitro [4] = settings: human
in vitro [5] = settings: rat
[6] = Cmax in rat at 10 mg/kg, po; assay type: ADME, organism-based; set-up: dose 10 mg/kg, route oral; settings: in vivo
Summary of the method: (§1)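 Rats starved overnight, then given 10 mg/kg po as a suspension in 0.3% Tween-80 and 0.5% Methocel, or 2 mg/kg iv in 70% PEG400. Plasma was solid-phase extracted and assayed by HPLC-UV (LOQ 6 ng/mL, calibration in blank plasma). Parameters were derived by noncompartmental analysis.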

[7] = AUC in rat at 10 mg/kg, po; assay type: ADME, organism-based; set-up: dose 10 mg/kg, route oral; settings: plasma; summary of the method: as §1
[8] = Mean residence time in rat at 10 mg/kg, po; assay type: ADME, organism-based; set-up: dose 10 mg/kg, route oral; settings: in vivo; summary of the method: as §1
[9] = Mean residence time in dog at 10 mg/kg, po; assay type: ADME, organism-based, Canis lupus familiaris; set-up: dose 10 mg/kg, route oral; settings: in vivo
Summary of the method: (§2)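 Dogs starved overnight, then dosed 2 mg/kg iv in 70% PEG400 or 10 mg/kg orally as a suspension in 0.3% Tween-80/0.5% Methocel. Plasma was extracted by solid phase and quantified by HPLC with UV diode-array detection (LOQ 6 ng/mL). Parameters came from noncompartmental analysis.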

[10] = Cmax in dog at 10 mg/kg, po; assay type: ADME, organism-based, Canis lupus familiaris; set-up: dose 10 mg/kg, route oral; settings: in vivo
[11] = AUC in dog at 10 mg/kg, po; assay type: ADME, organism-based, Canis lupus familiaris; set-up: dose 10 mg/kg, route oral; settings: plasma
Summary of the method: (§3)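 Fasted overnight, then dosed orally at 10 mg/kg as a suspension in 0.3% Tween-80 and 0.5% Methocel. Blood kept on ice and centrifuged at 4 °C; plasma stored at about −20 °C. Solid-phase extraction, then HPLC with UV diode-array detection (200–400 nm) quantified by peak height against blank-plasma standards (LOQ 6 ng/mL). AUC from noncompartmental analysis.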

[12] = Oral bioavailability in dog; assay type: ADME, organism-based, Canis lupus familiaris; settings: in vivo; summary of the method: as §2
[13] = Half life in rat at 2 mg/kg, iv; assay type: ADME, organism-based; set-up: dose 2 mg/kg, route intravenous; settings: in vivo; summary of the method: as §1
[14] = Clearance in dog at 2 mg/kg, iv; assay type: ADME, organism-based, Canis lupus familiaris; set-up: dose 2 mg/kg, route intravenous; settings: in vivo
[15] = Volume of distribution at steady state in dog at 2 mg/kg, iv; assay type: ADME, organism-based, Canis lupus familiaris; set-up: dose 2 mg/kg, route intravenous; settings: in vivo, read-out: Vdss; summary of the method: as §2
[16] = Clearance in rat at 2 mg/kg, iv; assay type: ADME, organism-based; set-up: dose 2 mg/kg, route intravenous; settings: in vivo
[17] = Volume of distribution at steady state in rat at 2 mg/kg, iv; assay type: ADME, organism-based; set-up: dose 2 mg/kg, route intravenous; settings: in vivo, read-out: Vdss; summary of the method: as §1
[18] = Oral bioavailability in rat; assay type: ADME, organism-based; settings: in vivo; summary of the method: as §1
[19] = Half life in dog at 2 mg/kg, iv; assay type: ADME, organism-based, Canis lupus familiaris; set-up: dose 2 mg/kg, route intravenous; settings: in vivo; summary of the method: as §2
[20] = Cmax in rhesus monkey at 10 mg/kg, po; assay type: ADME, organism-based, Macaca mulatta; set-up: dose 10 mg/kg, route oral; settings: in vivo
Summary of the method: (§4)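 Rhesus monkeys fasted overnight, then dosed iv at 2 mg/kg in 70% PEG400 or orally at 10 mg/kg as a suspension in 0.3% Tween-80 and 0.5% Methocel. Plasma was kept frozen at about −20 °C, extracted by solid-phase extraction and assayed by HPLC-UV against blank-plasma standards (LOQ 6 ng/mL). Parameters came from noncompartmental analysis.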

[21] = Mean residence time in rhesus monkey at 10 mg/kg, po; assay type: ADME, organism-based, Macaca mulatta; set-up: dose 10 mg/kg, route oral; settings: in vivo; summary of the method: as §4
[22] = Volume of distribution at steady state in rhesus monkey at 2 mg/kg, iv; assay type: ADME, organism-based, Macaca mulatta; set-up: dose 2 mg/kg, route intravenous; settings: in vivo, read-out: Vdss; summary of the method: as §4
[23] = Oral bioavailability rhesus monkey; assay type: ADME, organism-based, Macaca mulatta; settings: in vivo; summary of the method: as §4
[24] = AUC in rhesus monkey at 10 mg/kg, po; assay type: ADME, organism-based, Macaca mulatta; set-up: dose 10 mg/kg, route oral; settings: plasma; summary of the method: as §3
[25] = Half life in rhesus monkey at 2 mg/kg, iv; assay type: ADME, organism-based, Macaca mulatta; set-up: dose 2 mg/kg, route intravenous; settings: in vivo; summary of the method: as §4

Structure (SMILES): Cn1c(-c2ccccn2)c(C2CCCCC2)c2ccc(C(=O)NC(C)(C)C(=O)Nc3ccc(/C=C/C(=O)O)cc3)cc21
- Drug metabolism (Liver microsomes [1]): Active
- Drug metabolism (Liver microsomes [2]): Active

Structure (SMILES): Cn1c(-c2ccccn2)c(C2CCCC2)c2ccc(C(=O)NC3(C(=O)Nc4ccc(/C=C/C(=O)O)cc4)CCCC3)cc21
- Papp [3]: 12.6 ×10⁻⁶ cm/s
- half-life (in vitro [4]; microsomes): 1.6 h
- half-life (in vitro [5]; microsomes): 0.317 h

Structure (SMILES): Cn1c(-c2ccc(Cl)cn2)c(C2CCCC2)c2ccc(C(=O)NC3(C(=O)Nc4ccc(/C=C/C(=O)O)cc4)CCCC3)cc21
- half-life (in vitro [4]; liver microsomes): > 5 h

Structure (SMILES): Cn1c(-c2ccncc2)c(C2CCCC2)c2ccc(C(=O)NC3(C(=O)Nc4ccc(/C=C/C(=O)O)cc4)CCCC3)cc21
- Papp [3]: 0.8 ×10⁻⁶ cm/s
- half-life (in vitro [4]; liver microsomes): 1.78 h

Structure (SMILES): Cn1c(-c2ccc(F)cn2)c(C2CCCC2)c2ccc(C(=O)NC3(C(=O)Nc4ccc(/C=C/C(=O)O)cc4)CCC3)cc21
- half-life (in vitro [4]; liver microsomes): 2.78 h

Structure (SMILES): Cn1c(-c2cccc(N)n2)c(C2CCCC2)c2ccc(C(=O)NC3(C(=O)Nc4ccc(/C=C/C(=O)O)cc4)CCC3)cc21
- Cmax [6]: 3.7 µM
- AUC [7]: 8.4 µM·h
- MRT [8]: 3.4 h
- Papp [3]: 1.8 ×10⁻⁶ cm/s
- half-life (in vitro [4]; liver microsomes): > 5 h
- half-life (in vitro [5]; liver microsomes): 1.03 h

Structure (SMILES): COc1ccc(-c2c(C3CCCC3)c3ccc(C(=O)NC4(C(=O)Nc5ccc(/C=C/C(=O)O)cc5)CCC4)cc3n2C)cn1
- Papp [3]: 1.5 ×10⁻⁶ cm/s
- half-life (in vitro [4]; liver microsomes): 1.58 h
- half-life (in vitro [5]; liver microsomes): 1.02 h

Structure (SMILES): Cn1c(-c2ccncc2)c(C2CCCC2)c2ccc(C(=O)NC3(C(=O)Nc4ccc(/C=C/C(=O)O)cc4)CCC3)cc21
- Papp [3]: 2.9 ×10⁻⁶ cm/s
- half-life (in vitro [4]; liver microsomes): 1.87 h
- half-life (in vitro [5]; liver microsomes): 1.15 h

Structure (SMILES): Cn1c(-c2cnccn2)c(C2CCCC2)c2ccc(C(=O)NC3(C(=O)Nc4ccc(/C=C/C(=O)O)cc4)CCC3)cc21
- MRT [9]: 3.9 h
- Cmax [10]: 10.9 µM
- AUC [11]: 37.4 µM·h
- Cmax [6]: 7.8 µM
- bioavailability [12]: 54%
- half-life [13]: 2.2 h
- clearance [14]: 4.3 mL/min/kg
- AUC [7]: 17.7 µM·h
- Vd [15]: 0.75 L/kg
- MRT [8]: 2.4 h
- Papp [3]: 10 ×10⁻⁶ cm/s
- clearance [16]: 6.8 mL/min/kg
- Vd [17]: 0.58 L/kg
- bioavailability [18]: 41%
- half-life [19]: 1.6 h
- half-life (in vitro [4]; liver microsomes): 1.6 h
- half-life (in vitro [5]; liver microsomes): 0.933 h

Structure (SMILES): Cn1c(-c2ccoc2)c(C2CCCC2)c2ccc(C(=O)NC3(C(=O)Nc4ccc(/C=C/C(=O)O)cc4)CCC3)cc21
- Papp [3]: 7.5 ×10⁻⁶ cm/s
- half-life (in vitro [4]; microsomes): 2.7 h

Structure (SMILES): Cn1c(-c2ccc(Cl)cc2)c(C2CCCC2)c2ccc(C(=O)NC3(C(=O)Nc4ccc(/C=C/C(=O)O)cc4)CCC3)cc21
- half-life (in vitro [4]; liver microsomes): > 5 h
- half-life (in vitro [5]; liver microsomes): > 5 h

Structure (SMILES): Cc1ccc(-c2c(C3CCCC3)c3ccc(C(=O)NC4(C(=O)Nc5ccc(/C=C/C(=O)O)cc5)CCC4)cc3n2C)nc1
- Papp [3]: 6.9 ×10⁻⁶ cm/s
- half-life (in vitro [4]; microsomes): 0.883 h
- half-life (in vitro [5]; microsomes): 0.4 h

Structure (SMILES): Cn1c(-c2ccccn2)c(C2CCCC2)c2ccc(C(=O)NC(C)(C)C(=O)Nc3ccc(/C=C/C(=O)O)cc3)cc21
- Cmax [6]: 6.4 µM
- half-life [13]: 1.7 h
- AUC [7]: 7.2 µM·h
- MRT [8]: 1.7 h
- Papp [3]: 6.5 ×10⁻⁶ cm/s
- clearance [16]: 18.2 mL/min/kg
- Vd [17]: 1.3 L/kg
- bioavailability [18]: 46%

Structure (SMILES): Cn1c(-c2ccc(Cl)cn2)c(C2CCCC2)c2ccc(C(=O)NC(C)(C)C(=O)Nc3ccc(/C=C/C(=O)O)cc3)cc21
- Papp [3]: 1.8 ×10⁻⁶ cm/s
- half-life (in vitro [4]; microsomes): 3.93 h

Structure (SMILES): CN1CC[C@@](NC(=O)c2ccc3c(C4CCCC4)c(-c4cccc(N)n4)n(C)c3c2)(C(=O)Nc2ccc(/C=C/C(=O)O)cc2)C1
- Cmax [6]: 0.09 µM
- Papp [3]: 2.9 ×10⁻⁶ cm/s
- half-life (in vitro [4]; microsomes): > 5 h

Structure (SMILES): Cn1c(-c2ccccn2)c(C2CCCC2)c2ccc(C(=O)NC3(C(=O)Nc4ccc(/C=C/C(=O)O)cc4)CCC3)cc21 [BILB-1941]
- Cmax [20]: 6.4 µM
- MRT [9]: 5.4 h
- AUC [11]: 99 µM·h
- Cmax [6]: 7.5 µM
- bioavailability [12]: 64%
- half-life [13]: 1.5 h
- AUC [7]: 22.7 µM·h
- Vd [15]: 0.54 L/kg
- MRT [8]: 4.1 h
- MRT [21]: 2.9 h
- Papp [3]: 11.2 ×10⁻⁶ cm/s
- Vd [22]: 0.7 L/kg
- bioavailability [23]: 70%
- Vd [17]: 0.48 L/kg
- AUC [24]: 20.5 µM·h
- half-life [25]: 1.7 h
- bioavailability [18]: 59%
- half-life [19]: 4.3 h
- half-life (in vitro [4]; microsomes): 1.42 h
- half-life (in vitro [5]; microsomes): 0.517 h
